Test results reported in ChEMBL document CHEMBL1125740, “Heterocyclic quinones. 17. A new in vivo active antineoplastic drug: 6,7-bis(1-aziridinyl)-4-[[3-(N,N-dimethylamino)propyl]amino]-5,8- quinazolinedione” (J Med Chem, 1991).
“And” between values parts separate entries of the source, which are not always exact repeats. Equal entries are not always repeated.

Legend:
L1210 = test: Inhibitory activity against L1210 cell growth; format: functional, cell-based; details: Mus musculus
Method in brief: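 L1210 cells were grown in RPMI 1640 with 2 mM glutamine and 20% heat-inactivated horse serum at 37 °C under 5% CO2. Drug was added in DMSO (0.5% final) to exponential cells seeded at 0.8×10^5 cells/mL. Coulter counts were done in triplicate at 48 h. IC50 was taken from a regression of probit % growth inhibition against log dose, from one experiment.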

P388 [1] = test: (§1) Compound was evaluated in vivo for antitumor activity after intraperitoneal administration against P388 (1303) for change in body weight at an optimal dose of 1 mg/kg/injection; format: functional, Mus musculus
P388 [2] = test: (§2) Compound was evaluated in vivo for antitumor activity after intraperitoneal administration against P388 (1303) for % increase in life span at an optimal dose of 1 mg/kg/injection; format: functional; details: Mus musculus, P388, ip
P388 [3] = test: (§3) Compound was evaluated in vivo for antitumor activity after intraperitoneal administration against P388 (1303) for median day of death at an optimal dose of 1 mg/kg/injection; format: functional, Mus musculus
P388 [4] = test: as §1; format: functional, Mus musculus; remark: listed apart in the source
P388 [5] = test: as §2; format: functional; details: Mus musculus, P388, ip; remark: listed apart in the source
P388 [6] = test: as §3; format: functional, Mus musculus; remark: listed apart in the source
P388 [7] = test: (§4) Compound was evaluated in vivo for antitumor activity after intraperitoneal administration against P388 (1303) for mortality range at an optimal dose of 1 mg/kg/injection; format: functional, Mus musculus
P388 [8] = test: (§5) Compound was evaluated in vivo for antitumor activity after intraperitoneal administration against P388 (1303) for tumor free survivors at an optimal dose of 1 mg/kg/injection; format: functional, Mus musculus
P388 [9] = test: Compound was evaluated in vivo for antitumor activity after intraperitoneal administration against P388/L-PAM for total dose at an optimal dose of 1 mg/kg/injection; format: functional, Mus musculus
P388 [10] = test: as §4; format: functional, Mus musculus; remark: listed apart in the source
P388 [11] = test: as §5; format: functional, Mus musculus; remark: listed apart in the source
P388 [12] = test: Compound was evaluated in vivo for antitumor activity after intraperitoneal administration against P388 (1303) for total dose at an optimal dose of 1 mg/kg/injection; format: functional, Mus musculus
Mus musculus [13] = test: Compound was evaluated in vivo for antitumor activity against colon adenocarcinoma after injecting the compound intraperitoneally for optimal dose; format: functional
Mus musculus [14] = test: Compound was evaluated in vivo for antitumor activity against colon adenocarcinoma after injecting the compound intraperitoneally for median tumor burden; format: functional
Mus musculus [15] = test: Compound was evaluated in vivo for antitumor activity against colon adenocarcinoma after injecting the compound intraperitoneally for percent T/C; format: functional
Mus musculus [16] = test: Compound was evaluated in vivo for antitumor activity against colon adenocarcinoma after injecting the compound intraperitoneally for total dose.; format: functional
Mus musculus [17] = test: Compound was evaluated in vivo for antitumor activity against colon adenocarcinoma after injecting the compound intraperitoneally for toxicity related death.; format: functional
P388 [18] = test: Compound was evaluated in vivo for antitumor activity after intraperitoneal administration against P388/L-PAM(12 for median day of death at an optimal dose of 1 mg/kg/injection; format: functional, Mus musculus
P388 [19] = test: Compound was evaluated in vivo for antitumor activity after intraperitoneal administration against P388/L-PAM(12 for mortality range at an optimal dose of 5 mg/kg/injection; format: functional, Mus musculus
P388 [20] = test: Compound was evaluated in vivo for antitumor activity after intraperitoneal administration against P388/L-PAM(12) for tumor free survivors at an optimal dose of 1 mg/kg/injection; format: functional, Mus musculus
P388 [21] = test: Compound was evaluated in vivo for antitumor activity after intraperitoneal administration against P388 (1303) for median day of death at an optimal dose of 5 mg/kg/injection; format: functional, Mus musculus
P388 [22] = test: Compound was evaluated in vivo for antitumor activity after intraperitoneal administration against P388 (1303) for change in body weight at an optimal dose of 5 mg/kg/injection; format: functional, Mus musculus
P388 [23] = test: Compound was evaluated in vivo for antitumor activity after intraperitoneal administration against P388 (1303) for % increase in life span at an optimal dose of 5 mg/kg/injection; format: functional; details: Mus musculus, P388, ip
P388 [24] = test: (§6) Compound was evaluated in vivo for antitumor activity after intraperitoneal administration against P388/L-PAM(14) for mortality range at an optimal dose of 5 mg/kg/injection; format: functional, Mus musculus
P388 [25] = test: (§7) Compound was evaluated in vivo for antitumor activity after intraperitoneal administration against P388/L-PAM(14) for % increase in life span at an optimal dose of 5 mg/kg/injection; format: functional; details: Mus musculus, P388, ip
P388 [26] = test: Compound was evaluated in vivo for antitumor activity after intraperitoneal administration against P388/L-PAM(14) for median day of death at an optimal dose of 5 mg/kg/injection; format: functional, Mus musculus
P388 [27] = test: Compound was evaluated in vivo for antitumor activity after intraperitoneal administration against P388/L-PAM(12 for change in body weight at an optimal dose of 1 mg/kg/injection; format: functional, Mus musculus
P388 [28] = test: Compound was evaluated in vivo for antitumor activity after intraperitoneal administration against P388/L-PAM(12) for % increase in life span at an optimal dose of 1 mg/kg/injection; format: functional; details: Mus musculus, P388, ip
P388 [29] = test: (§8) Compound was evaluated in vivo for antitumor activity after intraperitoneal administration against P388/L-PAM(14) for tumor free survivors at an optimal dose of 5 mg/kg/injection; format: functional, Mus musculus
P388 [30] = test: Compound was evaluated in vivo for antitumor activity after intraperitoneal administration against P388 (1303) for mortality range at an optimal dose of 5 mg/kg/injection; format: functional, Mus musculus
P388 [31] = test: Compound was evaluated in vivo for antitumor activity after intraperitoneal administration against P388/L-PAM(12) for total dose at an optimal dose of 5 mg/kg/injection; format: functional, Mus musculus
P388 [32] = test: Compound was evaluated in vivo for antitumor activity after intraperitoneal administration against P388 (1303) for tumor free survivors at an optimal dose of 5 mg/kg/injection; format: functional, Mus musculus
P388 [33] = test: Compound was evaluated in vivo for antitumor activity after intraperitoneal administration against P388/L-PAM(14) for total dose at an optimal dose of 5 mg/kg/injection; format: functional, Mus musculus
P388 [34] = test: (§9) Compound was evaluated in vivo for antitumor activity after intraperitoneal administration against P388/L-PAM(14) for change in body weight at an optimal dose of 5 mg/kg/injection; format: functional, Mus musculus
P388 [35] = test: as §8; format: functional, Mus musculus; remark: listed apart in the source
P388 [36] = test: Compound was evaluated in vivo for antitumor activity after intraperitoneal administration against P388 (1313) for total dose at an optimal dose of 5 mg/kg/injection; format: functional, Mus musculus
P388 [37] = test: as §6; format: functional, Mus musculus; remark: listed apart in the source
P388 [38] = test: as §9; format: functional, Mus musculus; remark: listed apart in the source
P388 [39] = test: as §7; format: functional; details: Mus musculus, P388, ip; remark: listed apart in the source
P388 [40] = test: Compound was evaluated in vivo for antitumor activity after intraperitoneal administration against P388 (1303) for total dose at an optimal dose of 5 mg/kg/injection; format: functional, Mus musculus

CCN(CC)CCCC(C)Nc1ncnc2c1C(=O)C(OC)=CC2=O (configuration not stated)
IC50 (L1210): 0.435 µg/mL and 1.26 µM

CN(CCCNc1ncnc2c1C(=O)C(N1CC1)=C(N1CC1)C2=O)CCCNc1ncnc2c1C(=O)C(N1CC1)=C(N1CC1)C2=O
IC50 (L1210): 4.8 nM

CCN(CC)CCCNc1ncnc2c1C(=O)C(OC)=CC2=O
IC50 (L1210): 0.393 µg/mL and 1.24 µM

COC(=O)CNc1ncnc2c1C(=O)C(OC)=CC2=O
IC50 (L1210): 1.2 µg/mL and 4.26 µM

CN(C)CCCNc1ncnc2c1C(=O)C(N1CCCCC1)=CC2=O
IC50 (L1210): 0.406 µg/mL and 1.17 µM

COC1=CC(=O)c2ncnc(NCCN(C)C)c2C1=O
IC50 (L1210): 0.316 µg/mL and 1.14 µM

COC(=O)C(CC(C)C)NC(=O)C(CC(C)C)Nc1ncnc2c1C(=O)C(OC)=CC2=O (configuration not stated)
IC50 (L1210): 0.581 µg/mL and 1.3 µM

COC1=CC(=O)c2ncnc(NCCCN(C)C)c2C1=O
IC50 (L1210): 0.501 µg/mL and 1.73 µM

COC1=CC(=O)c2ncnc(NCCCn3cnc4c(N)ncnc43)c2C1=O
IC50 (L1210): > 10 µg/mL and > 24.6 µM

COC1=CC(=O)c2ncnc(NCCCN(C)CCCNc3ncnc4c3C(=O)C(OC)=CC4=O)c2C1=O
IC50 (L1210): 1250 nM

CCCC(=O)OCCNc1ncnc2c1C(=O)C(OC)=CC2=O
IC50 (L1210): 0.85 µg/mL and 2.66 µM

COC1=CC(=O)c2ncnc(OCCOCCOCCO)c2C1=O
IC50 (L1210): > 10 µg/mL and > 29.6 µM

COC1=CC(=O)c2ncnc(NCCO)c2C1=O
IC50 (L1210): 1.78 µg/mL and 7.13 µM

COC(=O)C(Nc1ncnc2c1C(=O)C(OC)=CC2=O)C(C)C (configuration not stated)
IC50 (L1210): 0.825 µg/mL and 2.59 µM

CCN(CC)CCNc1ncnc2c1C(=O)C(OC)=CC2=O
IC50 (L1210): 0.281 µg/mL and 898 nM

O=C1C(N2CC2)=C(N2CC2)C(=O)c2ncncc21
IC50 (L1210): 80 nM

COc1cccc2c1C(=O)c1c(O)c3c(c(O)c1C2=O)C[C@@](O)(C(C)=O)C[C@@H]3O[C@H]1C[C@H](N)[C@H](O)[C@H](C)O1 [DAUNORUBICIN]
Change in body weight (P388 [1]): 1.4 g mouse-1
ILS at 1 mg/kg (P388 [2]): 79%
Median day of death (P388 [3]): 18
Change in body weight (P388 [4]): 0.3 g mouse-1
ILS at 1 mg/kg (P388 [5]): 63%
Median day of death (P388 [6]): 19.5
Mortality (P388 [7]): 27 days
Survivors (P388 [8]): 0
Total dose (P388 [9]): 4 mg/kg
Mortality (P388 [10]): 20 days
Survivors (P388 [11]): 0
Total dose (P388 [12]): 4 mg/kg

COc1cccc2c1C(=O)c1c(O)c3c(c(O)c1C2=O)C[C@@](O)(C(=O)CO)C[C@@H]3O[C@H]1C[C@H](N)[C@H](O)[C@H](C)O1 [DOXORUBICIN]
IC50 (L1210): 0.028 µg/mL and 48 nM

O=c1[nH]cc(F)c(=O)[nH]1 [FLUOROURACIL]
Optimal dose (Mus musculus [13]): 70 mg/kg
Tumor burden (Mus musculus [14]): 60 mg
T/C (Mus musculus [15]): 14%
Total dose (Mus musculus [16]): 140 mg/kg
Toxicity (Mus musculus [17]): 0

N[C@@H](Cc1ccc(N(CCCl)CCCl)cc1)C(=O)O [MELPHALAN]
Median day of death (P388 [18]): 15
Mortality (P388 [19]): 31 days
Survivors (P388 [20]): 0
Median day of death (P388 [21]): 24
Change in body weight (P388 [22]): 0.1 g mouse-1
ILS at 5 mg/kg (P388 [23]): 118%
Mortality (P388 [24]): 34 days
ILS at 5 mg/kg (P388 [25]): 14%
Median day of death (P388 [26]): 16
Change in body weight (P388 [27]): 0.6 g mouse-1
ILS at 1 mg/kg (P388 [28]): 15%
Survivors (P388 [29]): 0
Mortality (P388 [30]): 34 days
Total dose (P388 [31]): 5 mg/kg
Survivors (P388 [32]): 0
Total dose (P388 [33]): 5 mg/kg
Change in body weight (P388 [34]): 0 g mouse-1
Survivors (P388 [35]): 0
Total dose (P388 [36]): 5 mg/kg
Mortality (P388 [37]): 19 days
Change in body weight (P388 [38]): 0.4 g mouse-1
ILS at 5 mg/kg (P388 [39]): 121%
Total dose (P388 [40]): 5 mg/kg
